Data reported in ChEMBL document CHEMBL4732185, “Synthesis, biological evaluation and structure-activity relationship of novel dichloroacetophenones targeting pyruvate dehydrogenase kinases with potent anticancer activity” (Eur J Med Chem, 2021).
Activity calls are given as the source filed them. No cut-off for these calls is given here.

Assays:
MCF7 [1] = assay: Antiproliferative activity against human MCF7 cells assessed as growth inhibition at 10 uM after 72 hrs by MTT assay relative to control; assay type: functional; conditions: for inhibition of growth at 10 µM: read-out: GI
Outline: (§1)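 Single-concentration MTT screen on MCF-7 and A549 cells grown in DMEM + 10% FBS. Cells at 3000–6000/well, cultured overnight, then given compound in buffer with 1% DMSO for 72 h. MTT (0.5 mg/mL) added for 4 h, formazan dissolved in DMSO, A570 read. Percent inhibition reported as the average ± S.D. of three independent measurements.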

MCF7 [2] = assay: Antiproliferative activity against human MCF7 cells assessed as growth inhibition at 1 uM after 72 hrs by MTT assay relative to control; assay type: functional; conditions: for inhibition of growth at 1 µM: read-out: GI; outline: as §1
A549 [3] = assay: Antiproliferative activity against human A549 cells assessed as growth inhibition at 10 uM after 72 hrs by MTT assay relative to control; assay type: functional; conditions: for inhibition of growth at 10 µM: read-out: GI; outline: as §1
A549 [4] = assay: Antiproliferative activity against human A549 cells assessed as growth inhibition at 1 uM after 72 hrs by MTT assay relative to control; assay type: functional; conditions: for inhibition of growth at 1 µM: read-out: GI; outline: as §1
Homo sapiens = organism: Homo sapiens; assay: Inhibition of PDK (unknown origin) using RYHGHSMSDP as substrate at 1 uM after 30 mins by Kinase-Glo luminescent assay
A549 [5] = assay: Antiproliferative activity against human A549 cells assessed as growth inhibition after 72 hrs by MTT assay; assay type: functional, cell-based
Outline: (§2)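 MTT viability assay. Cancer lines seeded at 3000–6000 cells/well and L02 at 7000 cells/well, cultured overnight, then exposed to a full dose range for 72 h. MTT (0.5 mg/mL) added for 4 h, supernatant removed, formazan dissolved in DMSO, absorbance read at 570 nm. IC50 taken as the mean of three independent experiments. Cells grown in DMEM + 10% FBS, 37 °C, 5% CO2.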

MCF7 [6] = assay: Antiproliferative activity against human MCF7 cells assessed as growth inhibition after 72 hrs by MTT assay; assay type: functional, cell-based; outline: as §2
SH-SY5Y = assay: Antiproliferative activity against human SHSY-5Y cells assessed as growth inhibition after 72 hrs by MTT assay; assay type: functional, cell-based; outline: as §2
HCT-116 = assay: Antiproliferative activity against human HCT-116 cells assessed as growth inhibition after 72 hrs by MTT assay; assay type: functional, cell-based; outline: as §2
A-375 = assay: Antiproliferative activity against human A375 cells assessed as growth inhibition after 72 hrs by MTT assay; assay type: functional, cell-based; outline: as §2
PC-3 = assay: Antiproliferative activity against human PC3 cells assessed as growth inhibition after 72 hrs by MTT assay; assay type: functional, cell-based; outline: as §2
L02 = assay: Cytotoxicity against human L02 cells assessed as reduction in cell viability after 72 hrs by MTT assay; assay type: cell-based; outline: as §2
[7] = Inhibition of PDK (unknown origin) using RYHGHSMSDP as substrate after 30 mins by Kinase-Glo luminescent assay; parameters: species or system Homo sapiens
[8] = Homo sapiens, A549, 72 h, read-out: IC50
[9] = Homo sapiens, MCF7, 72 h, read-out: IC50
[10] = Homo sapiens, SH-SY5Y, 72 h, read-out: IC50
[11] = Homo sapiens, HCT-116, 72 h, read-out: IC50
[12] = Homo sapiens, A-375, 72 h, read-out: IC50
[13] = Homo sapiens, PC-3, 72 h, read-out: IC50
[14] = Homo sapiens, L02, 72 h, read-out: IC50

| SMILES | inhibition of growth at 10 µM (MCF7 [1]) [%] | inhibition of growth at 1 µM (MCF7 [2]) [%] | inhibition of growth at 10 µM (A549 [3]) [%] | inhibition of growth at 1 µM (A549 [4]) [%] | inhibition (Homo sapiens) [%] | other results |
| --- | --- | --- | --- | --- | --- | --- |
| CCOc1ccc(Nc2ccc(C(=O)C(Cl)Cl)cc2[N+](=O)[O-])cc1 | 93.8 | 18.8 | 97.4 | 52.9 | 68.7 |  |
| CN(C)c1ccc(Nc2ccc(C(=O)C(Cl)Cl)cc2[N+](=O)[O-])cc1 | 93.2 | 31.6 | 98.6 | 75 | 88.2 |  |
| O=C([O-])C(Cl)Cl.[Na+] [SODIUM DICHLOROACETATE] |  |  |  |  |  | IC50 (A549 [5]; [8]): 19500 µM; IC50 (MCF7 [6]; [9]): 13400 µM; IC50 (SH-SY5Y; [10]): 17400 µM; IC50 (HCT-116; [11]): 9800 µM; IC50 (A-375; [12]): 20100 µM; IC50 (PC-3; [13]): 15700 µM; IC50 (L02; [14]): 21700 µM |
| O=C(c1ccc(N2CCOCC2)c([N+](=O)[O-])c1)C(Cl)Cl | 90.4 | 18.9 | 95.6 | 10.1 | 36.9 |  |
| O=C(c1ccc(N2CCCCC2)c([N+](=O)[O-])c1)C(Cl)Cl | 95.8 | 22.4 | 97.1 | 38.9 | 40.2 |  |
| O=C(c1ccc(NC2CC2)c([N+](=O)[O-])c1)C(Cl)Cl | 96 | 25.7 | 95.7 | 21.6 | 17.5 |  |
| O=C(c1ccc(-n2cncn2)c([N+](=O)[O-])c1)C(Cl)Cl | 11.9 |  | 58.9 |  | 17.4 | growth inhibition (GI) (MCF7 [2]): inactive; growth inhibition (GI) (A549 [4]): inactive |
| CC(C)(C)c1ccc(Nc2ccc(C(=O)C(Cl)Cl)cc2[N+](=O)[O-])cc1 | 96.4 | 41.2 | 93.2 | 48.8 | 65.8 | IC50 (A549 [5]; [8]): 1.2 µM; IC50 (MCF7 [6]; [9]): 1.9 µM; IC50 (SH-SY5Y; [10]): 1.1 µM; IC50 (HCT-116; [11]): 0.5 µM; IC50 (A-375; [12]): 0.9 µM; IC50 (PC-3; [13]): 0.47 µM; IC50 (L02; [14]): 5.9 µM; EC50 [7]: 0.55 µM |
| CN(C)C(=O)c1ccc(S(=O)(=O)c2ccc(NC(=O)[C@@](C)(O)C(F)(F)F)c(Cl)c2)cc1 |  |  |  |  | 98.7 | growth inhibition (GI) (MCF7 [1]): inactive; growth inhibition (GI) (MCF7 [2]): inactive; growth inhibition (GI) (A549 [3]): inactive; growth inhibition (GI) (A549 [4]): inactive; IC50 (A549 [5]; a549): Not Active; IC50 (MCF7 [6]; mcf7): Not Active; IC50 (SH-SY5Y; sh-sy5y): Not Active; IC50 (HCT-116; hct-116): Not Active; IC50 (A-375; a-375): Not Active; IC50 (PC-3; pc-3): Not Active; IC50 (L02; l02): Not Active; EC50 [7]: 0.053 µM |
| Cc1ccc(-c2ccc(C(=O)C(Cl)Cl)cc2[N+](=O)[O-])cc1 | 89.1 | 26.4 | 96 | 13.8 | 5.9 |  |
| Cc1ccc(Nc2ccc(C(=O)C(Cl)Cl)cc2[N+](=O)[O-])cc1 | 88.9 | 12.1 | 97.3 | 48.1 | 64.4 |  |
| CC(C)(O)c1ccc(Nc2ccc(C(=O)C(Cl)Cl)cc2[N+](=O)[O-])cc1 | 92.8 | 33.9 | 96.3 | 37.9 | 48.8 | IC50 (A549 [5]; [8]): 3.1 µM; IC50 (MCF7 [6]; [9]): 2.98 µM; IC50 (SH-SY5Y; [10]): 2.3 µM; IC50 (HCT-116; [11]): 1.5 µM; IC50 (A-375; [12]): 1.8 µM; IC50 (PC-3; [13]): 2.34 µM; IC50 (L02; [14]): 7.8 µM; EC50 [7]: 1.49 µM |
| COc1ccc(Nc2ccc(C(=O)C(Cl)Cl)cc2[N+](=O)[O-])cc1OC | 90.5 | 24.2 | 96.6 | 40.5 | 66.4 |  |
| O=C(c1ccc(-n2ccnc2[N+](=O)[O-])c([N+](=O)[O-])c1)C(Cl)Cl | 21.4 |  | 80.9 |  | 8.1 | growth inhibition (GI) (MCF7 [2]): inactive; growth inhibition (GI) (A549 [4]): inactive |
